Source: article PMC4159095 (Journal of medicinal chemistry, 2013)
Values belong to the compound of their own block, whether it stands above or below them.

Tests used:
SHP2 = test: Reversibility test by extensive washing of the enzyme-inhibitor complex; format: biochemical
[1] = system: U937 human lymphoma cells (PTPN11 G60R); test: Cell proliferation assay; format: cell-based; conditions: 48 hours
U937 cells = test: Apoptosis, Annexin V staining, FACS; format: cell-based, human; conditions: 24 hours
[2] = system: IL-3-induced activation of Erk, Akt, Jak2, and Stat5; test: IL-3 signaling in Ba/F3 cells, immunoblotting; format: cell-based
Procedure, shortened: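 Ba/F3 cells were starved overnight in serum- and cytokine-free RPMI 1640, pretreated for 3 h with test compound (20 μM for the time course, graded concentrations for dose response), then stimulated with IL-3 (1.0 ng/mL) for set times or 10 min. RIPA lysates (50 μg protein) were run on 10% SDS-PAGE and immunoblotted for p-Erk, p-Akt, p-Jak2 and p-Stat5 with ECL detection. Blots were reprobed for total proteins; three repeats.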

[3] = system: myeloid blasts from JMML patients with the PTPN11E76K/+ mutation; test: Colony-forming unit assay, GM-CSF; format: cell-based, human; conditions: GM-CSF 1.0 ng/mL, 14 days
Procedure, shortened: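 Bone marrow cells or splenocytes from JMML patients carrying PTPN11E76K/+ were plated at 5×10^4 cells/mL in 0.9% methylcellulose IMDM with 30% FBS, glutamine (10^-4 M), β-mercaptoethanol (3.3×10^-5 M) and GM-CSF (1.0 ng/mL), plus test compound at varying doses or matching DMSO. After 14 days at 37°C in 5% CO2, CFU-GM and CFU-M colonies were counted and normalized to DMSO-treated cells. Three patient samples were run in triplicate.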

GST-SHP2 PTP = test: Enzymatic kinetic analyses; format: biochemical; conditions: Cryptotanshinone 25 μM
[4] = system: JMML cells (PTPN11E76K/+); test: Total cell number in GM-CSF-containing medium; format: cell-based, human
[5] = system: WT mouse embryonic fibroblasts; test: MEF cell growth; format: cell-based; conditions: Cryptotanshinone 20 μM
[6] = system: PTPN11E76K/+ mouse embryonic fibroblasts; test: MEF cell growth; format: cell-based; conditions: Cryptotanshinone 20 μM
SHP2 PTP domain = test: Fluorescence titration; format: binding; conditions: increasing compound concentrations
Procedure, shortened: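 Intrinsic tryptophan fluorescence of the GST-fused SHP2 PTP domain (purified), diluted in 20 mM Tris-HCl pH 7.5. Protein level is held constant while test compound is raised stepwise. Spectra are recorded on a luminescence spectrometer, and fluorescence is plotted against log compound concentration (M). The experiment was repeated twice; data are mean±S.E.M. of triplicates.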

[7] = system: myeloid progenitors from PTPN11E76K/+ mice; test: Colony-forming unit assay, GM-CSF; format: cell-based, mouse; conditions: GM-CSF 1.0 ng/mL, 7 days
Procedure, shortened: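 Bone marrow from PTPN11E76K/+/Mx1-Cre+ and PTPN11+/+/Mx1-Cre+ mice was plated at 5×10^4 cells/mL in 0.9% methylcellulose IMDM with 30% FBS, glutamine, β-mercaptoethanol and GM-CSF (1.0 ng/mL), with test compound at varying doses or DMSO. CFU-GM and CFU-M colonies were counted after 7 days at 37°C in 5% CO2 and normalized to colonies from DMSO-treated WT cells. Triplicates, two independent experiments.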

[8] = system: H661 human lung cancer cells (PTPN11 N58S); test: Cell proliferation assay; format: cell-based; conditions: 48 hours
Hela cells = test: HeLa cell growth after control or SHP2 siRNA; format: cell-based; conditions: 24 hours treatment
Procedure, shortened: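 HeLa cells were transfected with control or SHP2 siRNA (400 pmoles/8.0×10^5 cells). After 48 h they were exposed to test compound at graded concentrations or DMSO, and cell numbers were determined 24 h later. Treated knockdown and control cells were each normalized to their untreated counterparts. Knockdown was confirmed by anti-SHP2 immunoblot with β-actin as loading control. Triplicates; three experiments.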

H661 cells = test: Cell cycle analysis; format: cell-based, human
[9] = molecular target: T1, SHP2 PTP domain (GST-SHP2 PTP) (Homo sapiens, UniProt Q06124); format: biochemical; conditions: phospho-EGFR peptide substrate
T1 sequence (Q06124 247-517 limits assumed): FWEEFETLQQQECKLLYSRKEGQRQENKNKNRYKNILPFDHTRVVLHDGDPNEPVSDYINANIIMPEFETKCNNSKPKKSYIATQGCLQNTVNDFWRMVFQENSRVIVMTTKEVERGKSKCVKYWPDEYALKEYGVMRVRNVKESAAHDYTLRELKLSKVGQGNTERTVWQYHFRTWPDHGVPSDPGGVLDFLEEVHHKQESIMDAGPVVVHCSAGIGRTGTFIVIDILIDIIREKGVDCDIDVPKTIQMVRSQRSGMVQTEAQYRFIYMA
Procedure, shortened: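 In-house purified GST-SHP2 PTP domain (0.5 μg) was preincubated with test compound at various concentrations for 30 min at room temperature. Buffer: 25 mM Tris-HCl pH 7.4, 50 mM NaCl, 5 mM DTT, 2.5 mM EDTA. EGFR pTyr peptide (DADEpYLIPQQG) was added to 0.2 mM final, then 30°C for 30 min. Released phosphate was detected with Malachite Green, reading OD620 after 10 min.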

SHP1 = test: In vitro phosphatase activity assay, phospho-EGFR peptide substrate; format: biochemical

Compound: C[C@H]1COC2=C1C(=O)C(=O)c1c2ccc2c1CCCC2(C)C [Cryptotanshinone]
reversibility of SHP2 inhibition (SHP2): irreversible inhibitor
cell proliferation of U937 cells [1]: decreased cell proliferation in a dose-dependent manner
apoptosis in U937 cells (U937 cells): robust induction of apoptosis
tyrosine-phosphorylation of Gab2 and Gab2-SHP2 interaction [2]: markedly decreased
IL-3-induced activation of Erk, Akt, Jak2, and Stat5 (phosphorylation levels) ([2]; 3 hours pretreatment, IL-3 1.0 ng/mL): greatly suppressed
colony formation of JMML myeloid blasts [3]: exquisitely sensitive
change of Vmax by inhibitor (GST-SHP2 PTP): decreased
type of inhibition (GST-SHP2 PTP): mixed-type inhibitor
total cell number of JMML cells [4]: greatly decreased
cell growth of WT MEFs [5]: decreased cell growth
cell growth of PTPN11E76K/+ MEFs [6]: decreased cell growth
sensitivity of PTPN11E76K/+ MEFs relative to WT [6]: more sensitive
quenching of SHP2 fluorescence (SHP2 PTP domain): strong quenching of SHP2 fluorescence in a dose-dependent manner
colony-forming capabilities of mutant SHP2-expressing progenitors [7]: significantly reduced
cell proliferation of H661 cells [8]: decreased cell proliferation in a dose-dependent manner
proliferation of control siRNA cells (Hela cells): decreased
sensitivity of SHP2-depleted cells (Hela cells; SHP2 siRNA): much less sensitive
cell cycle effect in H661 cells (H661 cells): G1-S arrest

Compound: Cc1cccc2c3c(ccc12)C1=C(C(=O)C3=O)[C@@H](C)CO1 [Dihydrotanshinone]
SHP2 IC50, fold lower than that of Cryptotanshinone [9]: 5.71 fold
selectivity between SHP2 and SHP1 (SHP1): no selectivity between SHP2 and SHP1

SHP2 IC50, fold lower than that of Cryptotanshinone [9]: 8.69 fold
selectivity between SHP2 and SHP1 (SHP1): no selectivity between SHP2 and SHP1
Compound: Cc1coc2c1C(=O)C(=O)c1c-2ccc2c1CCCC2(C)C [Tanshinone IIA]

SHP2 IC50, fold lower than that of Cryptotanshinone [9]: 8.75 fold
selectivity between SHP2 and SHP1 (SHP1): no selectivity between SHP2 and SHP1
Compound: Cc1coc2c1C(=O)C(=O)c1c-2ccc2c(C)cccc12 [Tanshinone I]
